Screening data: PubChem BioAssay, several laboratories
PfG6PD inh = PfG6PD (Plasmodium falciparum) enzyme inhibition. PfGluPho enzyme, NADPH resazurin-diaphorase fluorescence. inhibition, % at 20 µM. hit rate 0.78% among 350,000. AID 504690;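 active = inhibition reaching at least a set limit at 20 µM in the primary screen, cut at about 59% in these data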;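 note: 0% = DMSO wells with substrate and 100% = DMSO wells lacking glucose-6-phosphate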
Neddyl block = blocks human cullin neddylation; TR-FRET cullin neddylation, biochemical; P61081+Q13564; hit rate 0.58% among 360,000; AID 651699; inhibition, % at 25 µM; in the data active = inhibition above about 36%
HKDC1 inhibitor = blocks human hexokinase HKDC1 activity; hit rate 0.16% among 340,000; AID 493160; inhibition, % at 20 µM; recombinant HKDC1, G6PDH/diaphorase resazurin coupled fluorescence; Q2TB90;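 active = inhibition above about 35% when tested at 20 µM, limit read from the data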;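 note: plate controls were DMSO wells with enzyme for no effect and DMSO wells lacking enzyme for full effect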
Target sequence (Q2TB90 whole entry, looked up): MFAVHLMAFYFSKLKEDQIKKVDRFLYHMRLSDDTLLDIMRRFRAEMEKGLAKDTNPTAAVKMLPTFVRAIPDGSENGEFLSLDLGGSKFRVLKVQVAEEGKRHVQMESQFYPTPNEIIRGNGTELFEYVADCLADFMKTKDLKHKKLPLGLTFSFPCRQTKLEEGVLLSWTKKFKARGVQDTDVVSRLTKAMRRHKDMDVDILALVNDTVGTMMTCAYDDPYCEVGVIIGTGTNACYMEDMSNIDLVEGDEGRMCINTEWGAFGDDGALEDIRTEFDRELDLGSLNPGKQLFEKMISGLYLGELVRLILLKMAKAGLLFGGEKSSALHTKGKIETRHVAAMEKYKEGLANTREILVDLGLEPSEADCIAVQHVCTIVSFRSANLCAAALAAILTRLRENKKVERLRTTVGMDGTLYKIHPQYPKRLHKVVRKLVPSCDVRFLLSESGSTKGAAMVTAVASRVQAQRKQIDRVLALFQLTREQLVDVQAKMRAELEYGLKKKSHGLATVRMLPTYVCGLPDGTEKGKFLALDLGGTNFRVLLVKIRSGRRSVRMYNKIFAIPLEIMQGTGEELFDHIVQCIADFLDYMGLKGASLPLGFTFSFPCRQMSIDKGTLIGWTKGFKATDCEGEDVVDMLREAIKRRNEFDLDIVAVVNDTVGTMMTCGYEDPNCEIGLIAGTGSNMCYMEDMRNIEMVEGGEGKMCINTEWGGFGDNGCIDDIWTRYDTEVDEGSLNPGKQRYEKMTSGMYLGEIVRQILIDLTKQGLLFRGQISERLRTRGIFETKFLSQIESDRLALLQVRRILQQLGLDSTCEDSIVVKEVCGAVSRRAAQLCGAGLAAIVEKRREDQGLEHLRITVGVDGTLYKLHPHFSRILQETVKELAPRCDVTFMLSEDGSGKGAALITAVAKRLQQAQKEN
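Test system: HK5 enzyme. Quantity: 5 µg/mL HK5 final. Reagent: glucose and ATP substrates. Schedule: 90 min reaction incubation at room temperature, dark. Technique: resazurin-to-resorufin fluorescence via G6PDH and diaphorase coupling, 525/613 nm. Control set: DMSO wells with and without enzyme mix.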
PfM18AAP inh-1 = PfM18AAP enzyme inhibition | inhibition, % at 7.35 µM | AID 1822 | recombinant PfM18AAP, H-Glu-NHMec fluorogenic cleavage | hit rate 1.2% among 290,000;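 active = inhibition above the campaign mean inhibition over all tested compounds plus 3 SD, cut at about 28% in these data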;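 note: 0% = plate median of test compound wells and 100% = 2 mM ZnCl2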
PfM18AAP inh-2 = PfM18AAP inhibition, confirmation; shares compounds with PfM18AAP inh-1; recombinant PfM18AAP, H-Glu-NHMec fluorogenic cleavage; inhibition, % at 7.35 µM; hit rate 28% among 2,400; AID 2170;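 active = mean inhibition over replicate wells above the hit cutoff set for the earlier primary screen, cut at about 29% in these data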;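 note: 0% = median of test compound wells and 100% = 2 mM ZnCl2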
CTSL1 confirm = Cathepsin L (human) inhibition, confirmation; AID 2178; purified cathepsin L1, Z-Leu-Arg-MCA fluorescence; shares compounds with PfM18AAP inh-1; 2,400 tested, under 10 active; inhibition, % at 5.96 µM;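 active = average inhibition across replicates above the hit cutoff set in the earlier primary screen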;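 note: 0% = median of test compound wells and 100% = Z-Phe-Ala-diazomethylketone 1 µM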
HKDC1 act conf2 = HKDC1 (human) activation, single-dose confirmed | inhibition, % at 20 µM | shares compounds with HKDC1 inhibitor | hit rate 14% among 740 | recombinant HKDC1, G6PDH/diaphorase resazurin fluorescence; active compounds read low | AID 504708;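 active = inhibition at or below a set negative limit, negative inhibition meaning the enzyme was activated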
PfG6PD confirm = PfG6PD inhibition, single-dose confirmed | inhibition, % at 20 µM | AID 504753 | shares compounds with PfG6PD inh | recombinant PfGluPho, NADPH-diaphorase-resazurin fluorescence | hit rate 34% among 2,400;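 active = inhibition of at least 50% at 20 µM in any single replicate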;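 note: 0% = DMSO with substrate and 100% = DMSO lacking glucose-6-phosphate substrate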
Diaphorase 10uM = counter-screen for P. falciparum G6PD inhibitors: diaphorase inhibitors, oxidizers | shares compounds with PfG6PD inh | diaphorase-coupled resazurin reduction, fluorescence, NADPH 10 uM | AID 504862 | inhibition, % at 20 µM | hit rate 39% among 820;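 active = average inhibition reaching 50% or more with the compound at 20 µM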;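 note: resorufin red fluorescence formed as diaphorase reduces resazurin using NADPH; 0% = DMSO with enzyme and 100% = DMSO without enzyme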
Diaph ctr 30uM = inhibits diaphorase or oxidizes, flagging false PfG6PD hits; shares compounds with PfG6PD inh; Diaphorase/resazurin coupled assay, resorufin fluorescence, 30 uM NADPH; inhibition, % at 20 µM; hit rate 29% among 820; AID 504863;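 active = inhibition averaging 50% or more, tested at 20 µM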;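 note: 0% = DMSO with enzyme and 100% = DMSO wells lacking diaphorase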
The depositor's hits bear a star; . = no result shown. Most compounds without a hit are left out; they make up all but 2.2% or so of the library.

SMILES	PfG6PD inh	Neddyl block	HKDC1 inhibitor	PfM18AAP inh-1	PfM18AAP inh-2	CTSL1 confirm	others
Cc1cccc(N(CC(=O)NC(C)(C)C)C(=O)CCC(=O)Nc2ccccn2)c1	5	-13	-5	4	.	.
O=C1Nc2cc(C(=O)N3CCOCC3)ccc2S/C1=C/c1ccccc1F	15	6	.	.	.	.
Cc1ccc(/C=N/Nc2cn[nH]c(=O)n2)o1	10	-2	-3	48*	5	3
CN1/C(=C\C(=O)c2cccs2)Sc2ccccc21	105*	32	-1	54*	-47	-4	PfG6PD confirm=62*;Diaphorase 10uM=41;Diaph ctr 30uM=35
CCN(CC(=O)Nc1c(F)cccc1F)C(=O)Cc1csc(-c2ccc(OC)c(OC)c2)n1	13	37	-4	.	.	.
Cc1nc2ccccc2c(=O)n1/N=C/c1ccc(O)c(O)c1O	92*	-12	15	47*	6	5	PfG6PD confirm=101*;Diaphorase 10uM=97*;Diaph ctr 30uM=96*
O=C(Nc1ccc2c(c1)OCCO2)NC1(C(F)(F)F)Oc2ccccc2O1	19	2	7	59*	16	5
CC12CCC(=O)C=C1CCC1C2CCC2(C)C1CC1C3C(=O)N(Cc4ccccc4)C(=O)C3CC(=O)C12 (stereo unspecified)	11	3	-2	.	.	.
COc1ccc(S(=O)(=O)Nc2ccc3c(c2)CCC3)cc1	6	-1	10	11	.	.
O=C(O)c1cccc(C(=O)O)n1	.	.	.	8	.	.
O=C(O)c1cc2c(cn1)[nH]c1ccccc12	-5	.	2	1	.	.
O=C(O)c1ccccc1C(=O)Nc1n[nH]c(=S)s1	72*	0	-13	63*	9	-3	PfG6PD confirm=34
C=CCN=c1scc(-c2ccco2)n1/N=C/c1ccc(O)c(O)c1O	73*	-14	22	45*	4	-1	PfG6PD confirm=48*;Diaphorase 10uM=-2;Diaph ctr 30uM=15
COc1ccc(S(=O)(=O)Nc2ccc(O)c(Sc3ncn[nH]3)c2)cc1	10	3	-6	54*	40*	2
C/C(=C\C(=S)Nc1ccccc1)Nc1ccc2ccccc2c1	19	5	10	15	.	.
Cc1ccc(N2CC(C(=O)OCC(=O)c3ccc([N+](=O)[O-])cc3)CC2=O)cc1 (stereo unspecified)	60*	-38	-2	38*	-22	-17	PfG6PD confirm=57*;Diaphorase 10uM=-9;Diaph ctr 30uM=-2
COc1ccc(/C(N)=N/OC(=O)c2ccco2)cc1OC	12	-5	-3	1	.	.
COc1cc(/C=C/C(=O)CC(=O)/C=C/c2ccc(O)c(OC)c2)ccc1O	-5	9	4	35*	-4	-2
COCc1cc(C2C(C(=O)c3ccco3)=C(O)C(=O)N2CCOCCO)ccc1O (stereo unspecified)	5	-1	35*	43*	-20	6	HKDC1 act conf2=-40*
Cc1cc(SCC(=O)N/N=C/c2ccc(O)c(O)c2O)c(C)cc1Br	-5	-5	45*	53*	22	-8	HKDC1 act conf2=8
Nn1c(CSc2nc3ccccc3o2)nnc1CSc1nc2ccccc2o1	87*	-6	10	-6	.	.	PfG6PD confirm=60*;Diaphorase 10uM=56*;Diaph ctr 30uM=48
COc1ccc(-n2c(SCC#N)nc3c(sc(=S)n3-c3ccccc3)c2=O)c(OC)c1	91*	-8	-2	35*	23	3	PfG6PD confirm=41
FC(F)(F)c1ccccc1NC(=S)NN=C1CCCCCC1	-8	.	-38	39*	-23	-1	HKDC1 act conf2=-30
COc1ccc(NC(=S)NNc2ccc(S(=O)(=O)Nc3ccccc3C(=O)O)cc2[N+](=O)[O-])cc1	-7	-32	-2	64*	42*	-2
O=S(=O)(Nc1ccc(Cl)cc1)c1ccc(N2CCOCC2)c(NC(=S)NCCN2CCOCC2)c1	69*	13	-4	45*	10	-2	PfG6PD confirm=63*;Diaphorase 10uM=-11;Diaph ctr 30uM=-2
SMILES	PfG6PD inh	Neddyl block	HKDC1 inhibitor	PfM18AAP inh-1	PfM18AAP inh-2	CTSL1 confirm	others
CCOc1cc(C2Nc3ccccc3NC3=C2C(=O)CC(C)(C)C3)ccc1O (stereo unspecified)	32	-13	16	37*	-28	-8
CCOC(=O)/C(N=Nc1sc(C(=O)OCC)c(C)c1C(=O)OCC)=C(\C)O	.	.	.	3	.	.
CCCc1cc(=O)oc2c(C)c(OCC(=O)NCCN3CCOCC3)ccc12	5	29	8	-8	.	.
COc1ccc(NC(=O)c2cccc(N3C(=O)NC4CC3(C)Oc3ccccc34)c2)cc1 (stereo unspecified)	4	4	0	2	.	.
NNC(=O)c1c(O)c2cccc3c2n(c1=O)CCC3	17	4	5	34*	-4	2
O=[N+]([O-])c1cc(Cl)ccc1Sc1cccc2cccnc12	129*	-10	0	-13	.	.	PfG6PD confirm=90*;Diaphorase 10uM=88*;Diaph ctr 30uM=82*
Nc1nncn1C(=O)c1cc(Br)ccc1Cl	-2	8	-2	46*	48*	10
O=C(CSc1nnc(C2CC2)n1CC1CCCO1)Nc1ccccc1Cl (stereo unspecified)	0	0	1	0	.	.
O=C(NNc1ccccc1[N+](=O)[O-])Nc1cccc(Cl)c1	36	-24	-4	33*	31*	0
CC(C)NC(=O)C1(C)CN(S(C)(=O)=O)CC(=O)N1CCc1ccccc1 (stereo unspecified)	.	5	.	.	.	.
CC(C(=O)OCC(=O)N(C)C1(C#N)CCCCC1)N1C(=O)c2ccccc2C1=O (stereo unspecified)	-8	3	-6	.	.	.
COC(=O)c1cc(NCc2ccccc2F)ccc1N1CCOCC1	22	32	6	1	.	.
COc1ccc(/C=C/CN2CCC(n3nccc3NC(=O)C3CC3)CC2)cc1	17	3	-6	-2	.	.
COc1cc(OC)c(C2CC(=O)N3CN(c4ccccc4)CSC3=C2C#N)cc1OC (stereo unspecified)	81*	-11	5	39*	19	3	PfG6PD confirm=58*;Diaphorase 10uM=-5;Diaph ctr 30uM=-3
CC1(N=Cc2cc(Cl)ccc2O)COP(=O)(NC2CCCC2)OC1 (stereo unspecified)	-12	9	3	.	.	.
S=c1[nH]nc(C2CCCCC2)n1/N=C/c1ccncc1	24	-5	-10	15	.	.
Oc1cccc(NC(=S)Nc2ccccc2)c1	-9	-8	-6	22	-47	2
O=C(Nc1ccc([N+](=O)[O-])cc1)Nn1cnnc1	0	-19	-9	81*	72*	0
COC(=O)C1=C(O)/C(=C\c2ccc(OCC(=O)Nc3ccccc3OC)cc2)N=C1C	18	15	5	7	.	.
